Screening data as filed in PubChem BioAssay.
This is a sample that favours compounds with a hit; in the whole collection about 3.9% have one here.
TAAR1 antag = human TAAR1 antagonists, primary screen, Fluo-8 calcium fluorescence, CHO RD-HGA16 cells | Trace amine-associated receptor 1 (Homo sapiens), Q96RJ0 | antagonist | inhibition, % at 3 µM | 360,000 compounds, 1.5% hits | AID 624466, 2012;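 active = inhibition above a per-plate cutoff, the mean inhibition of test compounds on that plate plus 3 SD, cut at about 49% in these data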
Target sequence (Q96RJ0 whole entry, looked up): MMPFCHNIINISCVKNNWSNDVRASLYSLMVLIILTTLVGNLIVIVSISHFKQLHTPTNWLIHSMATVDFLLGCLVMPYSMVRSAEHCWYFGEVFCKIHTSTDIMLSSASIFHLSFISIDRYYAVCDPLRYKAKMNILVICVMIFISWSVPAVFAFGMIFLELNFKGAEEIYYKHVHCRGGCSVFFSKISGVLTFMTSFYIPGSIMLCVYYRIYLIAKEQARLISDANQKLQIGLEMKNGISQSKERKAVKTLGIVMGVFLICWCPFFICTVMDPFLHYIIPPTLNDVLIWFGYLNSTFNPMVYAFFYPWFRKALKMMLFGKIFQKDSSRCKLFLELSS
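test system = CHO RD-HGA16 cells bearing hTAAR1 | replication = singlicate | controls = DMSO-only wells and EC80 β-PEA-stimulated wells | reagent = EC80 β-phenethylamine stimulus | read-out basis = percent inhibition of PEA-evoked calcium signal, max/basal emission ratio | schedule = seeding 17-24 h prior, 75-min 37 °C, 30-min RT dye loading | signal = kinetic Fluo-8 calcium fluorescence measurement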
TAAR1 agonist = human TAAR1 agonists, primary screen, Fluo-8 calcium fluorescence, CHO RD-HGA16 cells. vehicle wells 0%, saturating PEA agonist 100%. activation, % at 3 µM. 360,000 compounds, 0.99% hits;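 active = activation above the mean activation of all test compounds in the run plus 3 SD, cut at about 38% in these data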
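System: CHO RD-HGA16 cells carrying human TAAR1 plus Gα16; Incubation: 17-24 h seeding, 75 min 37 °C dye, 30 min RT; Measured by: Fluo-8 fluorescence, 5 s baseline then 140 s kinetic read; Control set: DMSO and PEA EC100; Replication: single well for each compound.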
M1 ag = human M1 muscarinic receptor agonists, primary screen, Fluo-8 calcium fluorescence, CHO-K1 cells, HTS; Muscarinic acetylcholine receptor M1 (Homo sapiens), P11229; CHO-K1 hM1, agonist mode; 0% DMSO, 100% acetylcholine EC100; activation, % at 3 µM; 360,000 compounds, 0.33% hits; AID 588814, 2011;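 active = activation above the run's mean compound activation plus 3 SD, cut at about 16% in these data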;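 note: peak over basal fluorescence ratio within a 140 s kinetic read after compound addition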
M1 PAM = human M1 muscarinic receptor positive allosteric modulators, primary screen, CHO-K1 cells, Fluo-8 calcium fluorescence, 1536-well; Muscarinic acetylcholine receptor M1 (Homo sapiens), P11229; activation, % at 3 µM; AID 588819, 2011; 360,000 compounds, 0.088% hits; CHO-K1 hM1, ACh EC20; 0% = ACh EC20, 100% = maximal ACh; in the data active = activation above about 19%, passing the limit was not always enough
HTR2A ag = mouse Htr2a agonists via beta-arrestin recruitment, primary screen, cell-based, luminescence; 5-hydroxytryptamine receptor 2A (Mus musculus), P35363; CHO-K1 mHTR2A beta-arrestin complementation; percent of 30 µM serotonin response; activation, % at 7.6 µM; 360,000 compounds, 0.66% hits;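 active = activation above a run cutoff, the mean activation of all tested compounds plus 3 SD, cut at about 14% in these data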
M1 antag = human M1 muscarinic receptor antagonists, primary screen, CHO-K1 cells, Fluo-8 calcium fluorescence, 1536-well. Muscarinic acetylcholine receptor M1 (Homo sapiens), P11229. CHO-K1 hM1, ACh EC80 antagonist. inhibition, % at 3 µM. 360,000 compounds, 1.3% hits. AID 588852, 2011;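 active = percent inhibition above its own plate's cutoff, namely the mean of that plate's compound wells plus 3 SD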;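 note: peak over basal fluorescence ratio during 140 s after agonist addition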
Each line names hits and unclear results; the compound was inactive in the other large screens.

CC(C)(C)c1cc(NC(=O)C2(C)CCN2C(=O)C2(c3ccccc3)CCCC2)no1 (stereo not drawn)	none
Cc1cc(-c2ccccc2)n2nc(N)nc2n1	none
Cc1ccc(S(=O)(=O)Nc2ccc3c(c2)OCCO3)cc1	none
Cc1ccc(OCCCCn2ccnc2C)c(C)c1	none
CCOc1ccc(C(=O)Nc2ccc(N3CCN(C)CC3)cc2)cc1Br	TAAR1 agonist 46.9
O=C(CSc1ncnc2c1cnn2CCc1ccccc1)Nc1cccc(C(F)(F)F)c1	TAAR1 antag 60
O=C(NCCCN1CCOCC1)C(=O)N/N=C/c1c(Cl)cccc1Cl	none
CN1CCC(=C2c3ccccc3Sc3ccccc32)CC1	M1 antag 99.8
O=C(CCSc1nnc(-c2ccco2)o1)Nc1ccccc1	none
NC(c1csc(Nc2nccc(C(F)(F)F)n2)n1)C1CCCCC1 (stereo not drawn)	TAAR1 agonist 44
Cc1nc2ccc(NS(=O)(=O)c3ccc4c(c3)OCCO4)cc2s1	M1 antag 31.2
CCc1cccc(CC)c1N1C(=O)C2=C(SCCCS2)C1=O	TAAR1 agonist 40.1, M1 ag 20.2
Cc1ccc2nc(-c3ccco3)c(Cc3ccccc3C(F)(F)F)n2c1	none (no result: M1 ag, M1 PAM, HTR2A ag, M1 antag)
Cc1cccnc1CN1CCN(Cc2nc(C(c3ccccc3)c3ccccc3)no2)CC1	M1 antag 71
O=C(NCCc1nnc2ccc(SCC(=O)N3CCCC3)nn12)c1ccccc1	none
Cc1ccccc1S(=O)(=O)Cc1ccc(C(=O)N2CC(C)CC(C)C2)o1 (stereo not drawn)	TAAR1 agonist 42.3
COc1ccc2c(c1OC)C(=O)N1c3ccccc3C(=O)N(c3ccccc3F)C21 (stereo not drawn)	TAAR1 antag 65.7, M1 antag 38.8
O=C(NCCN1CCN(Cc2ccccc2)CC1)Nc1cc(Cl)cc(Cl)c1	TAAR1 agonist 44
CC1CCC(C(C)C)C(OC(=O)C[n+]2cc(-c3ccc(Cl)cc3)n3c2CCC3)C1 (stereo not drawn)	M1 antag 85
COc1cc(OC)cc(C(=O)N2CCN(C3CCCCC3)CC2)c1	none
CC(C)c1[nH]nc2c1C(c1ccc(F)cc1)N(Cc1ccccc1)C2=O (stereo not drawn)	none (no result: M1 ag, M1 PAM, HTR2A ag, M1 antag)
Cn1c(=O)c2c(ncn2CC(=O)N/N=C/C(Br)=C/c2ccccc2)n(C)c1=O	none
Cc1ccc(S(=O)(=O)N2CCN(C(=O)C3CCN(c4ncnc5sc(C)c(C)c45)CC3)CC2)c(C)c1	M1 PAM 29
COc1ccc(/C=C2\SC(=O)N(CCC(=O)Nc3ccccc3)C2=O)cc1OC	none
Nc1nc(N)c(Br)c(Nc2ccc(Cl)c(Cl)c2)n1	TAAR1 agonist 46
Cc1ccc(CNC(=O)[C@H](C)NC(=O)C2CCN(C(=O)[C@@H]3CCCN3C(=O)OC(C)(C)C)CC2)cc1	none
Cc1ccc(S(=O)(=O)NC(=O)Cn2nnc(-c3ccccc3)c2COc2ccc3ccccc3c2)cc1	none
CC(C)(C)n1nnnc1C(c1cccs1)N(Cc1ccccc1)Cc1ccco1 (stereo not drawn)	none
Oc1ccc(Oc2ccc(Oc3ccc(O)cc3)cc2)cc1	TAAR1 antag 51.3
COc1ccc(-c2nc(-c3ccc(NC(=O)c4ccncc4)cc3)no2)cc1OC	M1 antag 38.5 (no result: TAAR1 antag, TAAR1 agonist)
COc1cccc(C(=O)/C=C/Nc2ccc(NC(C)=O)cc2)c1	none
Cc1ccc(C(C#N)c2ccc(C(=O)c3ccc(F)cc3)cc2)cc1 (stereo not drawn)	none
CCOC(=O)C1(C)CCN1C(=O)c1ccco1 (stereo not drawn)	none
CCOc1cc(NC(=O)C(C)C)c(OCC)cc1NC(=O)Nc1ccccc1	none
CC(=O)Oc1ccc(C(=O)Nc2ccccc2NC(=O)c2ccc(OC(C)=O)cc2)cc1	none
COC(=O)C1=C(C)N(Cc2cccc(C(F)(F)F)c2)C(=NCc2cc(OC)c(OC)c(OC)c2)NC1c1cccc(C(F)(F)F)c1 (stereo not drawn)	none (no result: M1 ag, M1 PAM, HTR2A ag, M1 antag)
COc1ccc(-c2cn(-c3ccccc3)c3[n+]2CCS3)cc1	M1 antag 39.8
CN(C)c1ccc(/C=C(\C#N)C(=O)c2ccccc2)cc1	TAAR1 antag 79, TAAR1 agonist 104, M1 ag 125, M1 antag 76
O=C1OC(c2ccc(O)cc2)(c2ccccc2O)c2ccccc21 (stereo not drawn)	none
C[C@H](CO)N1C[C@H](C)[C@@H](CN(C)S(=O)(=O)c2cccs2)Oc2ccc(NC(=O)CCC(F)(F)F)cc2C1=O	M1 antag 57.1
COc1ccc(C(=O)NC[C@H]2O[C@@H](n3cnc4c(N)ncnc43)[C@H](O)[C@@H]2O)cc1OC	none
CSc1ccc(S(=O)(=O)Nc2ccc(F)cc2)cc1	TAAR1 agonist 38.9
Cc1ccc(Nc2nc(NCCO)nc3c2cnn3C)cc1Cl	TAAR1 agonist 38
CCc1nonc1NC(=O)c1oc2ccc(C)cc2c1C	M1 antag 45
O=C(C1CCCN(S(=O)(=O)c2cccc3nonc23)C1)N1CCN(c2cccc(Cl)c2)CC1 (stereo not drawn)	TAAR1 antag 49.1
CC(C)(C)Cc1c(-c2ccccc2)nc2ccc(Cl)cn12	M1 antag 27
COc1ccc(Cl)cc1NS(=O)(=O)c1cccc(C(=O)NCC(c2ccco2)N(C)C)c1 (stereo not drawn)	none
Cc1ccc(SCC(=O)NNC(=O)c2ccccc2)cc1C	none
C[C@H](CO)N1C[C@H](C)[C@@H](CN(C)S(=O)(=O)c2ccccc2)Oc2ccc(NC(=O)Cn3cnnn3)cc2C1=O	M1 antag 33.9
N=C1/C(=C\c2coc3ccc(O)cc3c2=O)C(=O)N=C2SC=CN12	TAAR1 agonist 48, M1 ag 25
Cc1cccc(-c2nnc(-c3cccc(NC(=O)Cc4cccs4)c3)o2)c1	TAAR1 antag 74
O=C(NC1CC2CCCC(C1)N2Cc1ccccc1)C1CCCCC1 (stereo not drawn)	M1 antag 38.1
CCOc1ccccc1C1C2C(=O)N(c3ccccc3)C(=O)C2ON1c1ccccc1 (stereo not drawn)	TAAR1 antag 50.3, M1 antag 27.6
CC(=O)c1ccc(N2CCN(C(=O)c3cccs3)CC2)c(F)c1	none
CNc1ccc2c3c(cccc13)C(=O)N(C)C2=O	TAAR1 agonist 157.0, M1 ag 312.7, M1 antag 72.7
